Laboratory results as given in ChEMBL document CHEMBL1140092, “New chimeric antimalarials with 4-aminoquinoline moiety linked to a tetraoxane skeleton” (J Med Chem, 2008).
Activity calls are given as the source filed them.

Key:
[1] = test system: Mycobacterium tuberculosis; assay: Antitubercular activity against Mycobacterium tuberculosis H37Rv by microplate alamar blue assay; format: functional
Summary of the method: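 M. tuberculosis H37Rv was tested at TAACF by microplate Alamar blue assay (MABA). Inhibitory activity was reported as IC90.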

Plasmodium falciparum [2] = assay: Antimalarial activity against chloroquine-sensitive Plasmodium falciparum D6; format: functional, organism-based
Summary of the method: (§1)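 In vitro blood-stage assay with P. falciparum clones: D6 (Sierra I/UNC isolate), W2 (Indochina I isolate) and TM91C235 (Southeast Asian isolate). Activity was expressed as IC90.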

[3] = test system: Mycobacterium tuberculosis; assay: Antitubercular activity against Mycobacterium tuberculosis H37Rv at 6.26 ug/ml by alamar blue assay; format: functional
Summary of the method: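 Screened against M. tuberculosis H37Rv at TAACF by Alamar blue assay at a cutoff of 6.26 µg/mL. Active was defined as >90% inhibition.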

Plasmodium falciparum [4] = assay: Antimalarial activity against multidrug-resistant Plasmodium falciparum TM91C235; format: functional, organism-based; summary of the method: as §1
Plasmodium falciparum [5] = assay: Antimalarial activity against chloroquine-resistant, mefloquine-susceptible Plasmodium falciparum W2; format: functional, organism-based; summary of the method: as §1
Plasmodium berghei [6] = assay: Antimalarial activity against Plasmodium berghei KBG173 infected ICR mice (Mus musculus) assessed at 20 mg/kg/day peroral dose from days 3 to 5 post infection; format: functional; conditions: route oral
Summary of the method: (§2)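 Modified Thompson test in groups of five ICR mice. Mice were inoculated ip with P. berghei KBG 173-infected erythrocytes on day 0. Compound was suspended in 0.5% hydroxyethylcellulose-0.1% Tween 80 and given orally once daily on days 3-5. Blood smears were read on days 6-31. Cure was defined as alive on day 31 with no parasites in a blood film. Necropsy followed.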

Plasmodium berghei [7] = assay: Antimalarial activity against Plasmodium berghei KBG173 infected ICR mice (Mus musculus) at 320 mg/kg/day peroral dose from days 3 to 5 post infection; format: functional; conditions: route oral; summary of the method: as §2
Plasmodium berghei [8] = assay: Antimalarial activity against Plasmodium berghei KBG173 infected ICR mice (Mus musculus) at 20 mg/kg/day peroral dose from day 3 post infection at day 31 by modified Thompson test; format: functional, organism-based; summary of the method: as §2
Plasmodium berghei [9] = assay: Antimalarial activity against Plasmodium berghei KBG173 infected ICR mice (Mus musculus) at 320 mg/kg/day peroral dose from day 3 post infection at day 31 by modified Thompson test; format: functional, organism-based; summary of the method: as §2
Plasmodium berghei [10] = assay: Antimalarial activity against Plasmodium berghei KBG173 infected ICR mice (Mus musculus) assessed at 80 mg/kg/day peroral dose from days 3 to 5 post infection; format: functional; conditions: route oral; summary of the method: as §2
Mus musculus = assay: Toxicity in Plasmodium berghei KBG173-infected ICR mice (Mus musculus) at 960 mg/kg, perorally for 3 days; format: organism-based; design: dose 960 mg/kg, route oral; conditions: in vivo, po, 72 h
Summary of the method: (§3)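 Orally dosed, P. berghei KBG 173-infected ICR mice in groups of five received compound suspended in 0.5% hydroxyethylcellulose-0.1% Tween 80 once daily for three consecutive days. Doses went up to 960 mg/kg. Toxicity was judged by survival and by gross lesions at necropsy.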

[11] = Toxicity in Plasmodium berghei KBG173-infected perorally dosed ICR mice (Mus musculus) assessed as maximum tolerated dose; format: organism-based; conditions: in vivo, po; summary of the method: as §3
[12] = Metabolic stability in human liver microsomes assessed as half life; format: ADME, Microsome
[13] = Metabolic stability in mouse liver microsomes assessed as half life; format: ADME, Microsome

| SMILES | IC90 [1] [nM] | IC50 (Plasmodium falciparum [2]) [nM] | IC90 (Plasmodium falciparum [2]) [nM] | inhibition at 6.26 µg/mL [3] [%] | IC50 (Plasmodium falciparum [4]) [nM] | IC90 (Plasmodium falciparum [4]) [nM] | IC50 (Plasmodium falciparum [5]) [nM] | IC90 (Plasmodium falciparum [5]) [nM] | Survival (Plasmodium berghei [6]) [days] | Survival (Plasmodium berghei [7]) [days] | Activity (Plasmodium berghei [8]) | Activity (Plasmodium berghei [9]) | Survival (Plasmodium berghei [10]) [days] | Activity (Mus musculus) | MTD [11] [mg/kg] | half-life [12] [h] | half-life [13] [h] |
| --- | --- | --- | --- | --- | --- | --- | --- | --- | --- | --- | --- | --- | --- | --- | --- | --- | --- |
| CC(=O)O[C@H]1C[C@H]2[C@@H]([C@H](OC(C)=O)C[C@@H]3CC4(CC[C@@]32C)OOC2(CCCCC2)OO4)[C@@H]2CC[C@H]([C@H](C)CCC(=O)NCCNc3ccnc4cc(Cl)ccc34)[C@@]12C | 400 | 6.53 | 10.6 | > 90 | 8.54 | 17.2 | 4.47 | 10.7 |  |  |  |  |  |  |  |  |  |
| Clc1ccc2c(NCCNCC3CCC4(CC3)OOC3(CCCCC3)OO4)ccnc2c1 | < 430 | 9.05 | 18.2 | > 90 | 9.9 | 18.3 | 5.76 | 12.4 | 15.8 | >31 | inactive | Active | 26.4 | Non-toxic | > 960 |  |  |
| O=C(NCCNc1ccnc2cc(Cl)ccc12)C1CCC2(CC1)OOC1(CCCCC1)OO2 |  | 2.33 | 3.75 | > 90 | 3.7 | 7.38 | 2 | 2.26 | 14.2 | >31 | inactive | Active | 26.2 | Non-toxic | > 960 | > 1 | > 1 |
| CC(=O)O[C@H]1C[C@H]2[C@@H]([C@H](OC(C)=O)C[C@@H]3CC4(CC[C@@]32C)OOC2(CCCCC2)OO4)[C@@H]2CC[C@H]([C@H](C)CCCNCCNc3ccnc4cc(Cl)ccc34)[C@@]12C | 330 | 33.5 | 103 | > 90 | 30.2 | 160 | 22.9 | 30.3 |  |  |  |  |  |  |  |  |  |
| CCN(CC)CCCC(C)Nc1ccnc2cc(Cl)ccc12 (configuration not stated) [CHLOROQUINE] |  |  | 15.9 |  |  | 264 |  | 640 |  |  |  |  |  |  |  |  |  |
| OC(c1cc(C(F)(F)F)nc2c(C(F)(F)F)cccc12)C1CCCCN1 (configuration not stated) [MEFLOQUINE] |  | 19 | 44.8 |  | 47.5 | 153 | 5.35 | 18.6 |  |  |  |  |  |  |  |  |  |
| C[C@@H]1CC[C@H]2[C@@H](C)C(=O)O[C@@H]3O[C@@]4(C)CC[C@@H]1[C@]32OO4 [ARTEMISININ] |  | 9 | 12.8 |  | 13 | 17.4 | 6.7 | 11.5 |  |  |  |  |  |  |  |  |  |
